Test results from ChEMBL document CHEMBL1154428, “Cloning, nucleotide sequencing, and analysis of the AcrAB-TolC efflux pump of Enterobacter cloacae and determination of its involvement in antibiotic resistance in a clinical isolate” (2007).
Converted amounts (≈) assume the structure as drawn.

What was measured:
Enterobacter cloacae [1] = test system: Enterobacter cloacae
Enterobacter cloacae [2] = test system: Enterobacter cloacae; remark: listed apart in the source
Enterobacter cloacae [3] = test system: Enterobacter cloacae; remark: listed apart in the source
Enterobacter cloacae [4] = conditions: EcDC64
Enterobacter cloacae [5] = test system: Enterobacter cloacae; remark: listed apart in the source
Enterobacter cloacae [6] = test system: Enterobacter cloacae; remark: listed apart in the source
Enterobacter cloacae [7] = test system: Enterobacter cloacae; remark: listed apart in the source
Enterobacter cloacae [8] = test: Antibacterial activity against drug-resistant Enterobacter cloacae EcDC64 isolate expressing pAP3 plasmid containing Enterobacter aerogenes acrR gene by broth microdilution method
Enterobacter cloacae [9] = test: Antibacterial activity against drug-resistant AcrAB-TolC efflux pump deficient Enterobacter cloacae EcdeltaacrA isolate expressing pACYC184 plasmid by broth microdilution method; format: functional
In short: (§1)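 Broth microdilution MICs for detergents and dyes (SDS, sodium cholate, sodium deoxycholate, acriflavine, ethidium bromide, Triton X-100, crystal violet). E. cloacae inoculum 5 × 10^5 CFU/ml, incubated 16 to 20 h at 37°C. The MIC was the lowest concentration giving complete growth inhibition. The acrA knockout carries a kanamycin-resistance insertion made by Red-mediated recombination.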

Enterobacter cloacae [10] = test: Antibacterial activity against drug-resistant Enterobacter cloacae EcDC64 isolate expressing AcrAB-TolC efflux pump by broth microdilution method; format: functional
In short: as §1

Enterobacter cloacae [11] = test: Antibacterial activity against drug-resistant AcrAB-TolC efflux pump deficient Enterobacter cloacae EcdeltaacrA isolate by broth microdilution method; format: functional
In short: as §1

Enterobacter cloacae [12] = test: Antibacterial activity against drug-resistant AcrAB-TolC efflux pump deficient Enterobacter cloacae EcdeltaacrA isolate expressing pAP2 plasmid containing Enterobacter cloacae acrA gene by broth microdilution method; format: functional
In short: as §1

Enterobacter cloacae [13] = test: Antibacterial activity against drug-resistant Enterobacter cloacae EcDC64 isolate expressing pBGS18 plasmid by broth microdilution method
Enterobacter cloacae [14] = test: Antibacterial activity against drug-resistant Enterobacter cloacae EcDC64 isolate expressing AcrAB-TolC efflux pump in presence of 20 ug/ml efflux pump inhibitor Phe-Arg-beta-naphthylamide by Etest
Enterobacter cloacae [15] = test: Antibacterial activity against drug-resistant Enterobacter cloacae EcDC64 isolate expressing pAP1 containing Escherichia coli ampD by Etest; format: functional
Enterobacter cloacae [16] = test: Antibacterial activity against drug-resistant AcrAB-TolC efflux pump deficient Enterobacter cloacae EcdeltaacrA isolate expressing pBGS18 plasmid by Etest; format: functional
Enterobacter cloacae [17] = test: Antibacterial activity against drug-resistant AcrAB-TolC efflux pump deficient Enterobacter cloacae EcdeltaacrA isolate expressing pAP2 plasmid containing Enterobacter cloacae acrA gene by Etest; format: functional
Enterobacter cloacae [18] = test: Antibacterial activity against drug-resistant Enterobacter cloacae EcDC64 isolate expressing AcrAB-TolC efflux pump by Etest; format: functional
Enterobacter cloacae [19] = test: Antibacterial activity against drug-resistant AcrAB-TolC efflux pump deficient Enterobacter cloacae EcdeltaacrA isolate by Etest; format: functional
Enterobacter cloacae [20] = test: Antibacterial activity against drug-resistant AcrAB-TolC efflux pump deficient Enterobacter cloacae EcdeltaacrA isolate expressing pACYC184 plasmid by Etest; format: functional
Enterobacter cloacae [21] = test: Antibacterial activity against drug-resistant AcrAB-TolC efflux pump deficient Enterobacter cloacae EcdeltaacrA isolate expressing pAP3 plasmid containing Enterobacter aerogenes acrR gene by Etest; format: functional
Enterobacter cloacae [22] = test: Antibacterial activity against drug-resistant AcrAB-TolC efflux pump deficient Enterobacter cloacae EcdeltaacrA isolate in presence of 20 ug/ml efflux pump inhibitor Phe-Arg-beta-naphthylamide by Etest; format: functional

Q: With GENTAMICIN as the compound, how does the MIC (Enterobacter cloacae [1]) read?
A: 0.25 µg/mL

Q: What about the MIC (Enterobacter cloacae [2]) of the same compound?
A: 1 µg/mL

Q: And the MIC (Enterobacter cloacae [3])?
A: 0.125 µg/mL

Q: And the MIC (Enterobacter cloacae [4])?
A: 1.5 µg/mL

Q: And the MIC (Enterobacter cloacae [5])?
A: 0.094 µg/mL

Q: And the MIC (Enterobacter cloacae [6])?
A: 0.125 µg/mL

Q: And the MIC (Enterobacter cloacae [7])?
A: 1 µg/mL

Q: CN(C)c1ccc(C(=C2C=CC(=[N+](C)C)C=C2)c2ccc(N(C)C)cc2)cc1.[Cl-] [GENTIAN VIOLET] was tested. Which MIC (Enterobacter cloacae [8]) did it give?
A: 1020 µg/mL

Q: And the MIC (Enterobacter cloacae [9])?
A: 256 µg/mL

Q: What about the MIC (Enterobacter cloacae [10]) of the same compound?
A: 4100 µg/mL

Q: What about the MIC (Enterobacter cloacae [11]) of the same compound?
A: 512 µg/mL

Q: And the MIC (Enterobacter cloacae [12])?
A: 1020 µg/mL

Q: And the MIC (Enterobacter cloacae [13])?
A: 4100 µg/mL

Q: Which results are given for C[C@@H](O)[C@H]1C(=O)N2C(C(=O)O)=C(S[C@@H]3CN[C@H](C(=O)N(C)C)C3)[C@H](C)[C@H]12 [MEROPENEM]?
A: MIC (Enterobacter cloacae [14]): 32 µg/mL; MIC (Enterobacter cloacae [15]): 0.75 µg/mL (≈ 1.96 µM); MIC (Enterobacter cloacae [16]): > 32 µg/mL; MIC (Enterobacter cloacae [17]): > 32 µg/mL; MIC (Enterobacter cloacae [18]): > 32 µg/mL; MIC (Enterobacter cloacae [19]): 24 µg/mL (≈ 62.6 µM); MIC (Enterobacter cloacae [20]): > 32 µg/mL; MIC (Enterobacter cloacae [21]): 24 µg/mL (≈ 62.6 µM); MIC (Enterobacter cloacae [22]): 1 µg/mL

Q: With C[C@@H](O)[C@H]1C(=O)N2C(C(=O)O)=C(SCCNC=N)C[C@H]12 [IMIPENEM ANHYDROUS] as the compound, how does the MIC (Enterobacter cloacae [14]) read?
A: 32 µg/mL

Q: What about the MIC (Enterobacter cloacae [15]) of the same compound?
A: 2 µg/mL (≈ 6.68 µM)

Q: What about the MIC (Enterobacter cloacae [16]) of the same compound?
A: > 32 µg/mL

Q: And the MIC (Enterobacter cloacae [17])?
A: > 32 µg/mL

Q: And the MIC (Enterobacter cloacae [18])?
A: > 32 µg/mL

Q: What about the MIC (Enterobacter cloacae [19]) of the same compound?
A: 24 µg/mL (≈ 80.2 µM)

Q: And the MIC (Enterobacter cloacae [20])?
A: > 32 µg/mL

Q: What about the MIC (Enterobacter cloacae [21]) of the same compound?
A: 24 µg/mL (≈ 80.2 µM)

Q: What about the MIC (Enterobacter cloacae [22]) of the same compound?
A: 6 µg/mL

Q: What does the source list for C[n+]1c2cc(N)ccc2cc2ccc(N)cc21.[Cl-] [EUFLAVINE]?
A: MIC (Enterobacter cloacae [8]): 32 µg/mL; MIC (Enterobacter cloacae [9]): 16 µg/mL; MIC (Enterobacter cloacae [10]): 128 µg/mL; MIC (Enterobacter cloacae [11]): 16 µg/mL; MIC (Enterobacter cloacae [12]): 64 µg/mL; MIC (Enterobacter cloacae [13]): 128 µg/mL

Q: Which MIC (Enterobacter cloacae [8]) does the source give for CC[n+]1c(-c2ccccc2)c2cc(N)ccc2c2ccc(N)cc21.[Br-] [HOMIDIUM BROMIDE] here?
A: 256 µg/mL

Q: What about the MIC (Enterobacter cloacae [9]) of the same compound?
A: 64 µg/mL

Q: What about the MIC (Enterobacter cloacae [10]) of the same compound?
A: 2050 µg/mL

Q: What about the MIC (Enterobacter cloacae [11]) of the same compound?
A: 128 µg/mL

Q: What about the MIC (Enterobacter cloacae [12]) of the same compound?
A: 1020 µg/mL

Q: What about the MIC (Enterobacter cloacae [13]) of the same compound?
A: 2050 µg/mL

Q: Which MIC (Enterobacter cloacae [8]) does the source give for CCCCCCCCCCCCOS(=O)(=O)[O-].[Na+] [SODIUM LAURYL SULFATE] here?
A: 1020 µg/mL

Q: And the MIC (Enterobacter cloacae [9])?
A: 128 µg/mL

Q: What about the MIC (Enterobacter cloacae [10]) of the same compound?
A: 8190 µg/mL

Q: And the MIC (Enterobacter cloacae [11])?
A: 256 µg/mL

Q: What about the MIC (Enterobacter cloacae [12]) of the same compound?
A: 4100 µg/mL

Q: And the MIC (Enterobacter cloacae [13])?
A: 8190 µg/mL
